Experimental data published in ChEMBL document CHEMBL1150955, “Antimycobacterial activities of dehydrocostus lactone and its oxidation products” (1998).
≈ marks a conversion by molar mass, not a printed value.

What follows are molecules tested on Mycobacterium tuberculosis (assay: Antimycobacterial activity against Mycobacterium tuberculosis H37Rv by radiorespirometric bioassay).
Type: functional
Outline: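 Radiorespirometric bioassay giving MIC against strain H37Rv, run essentially per earlier reports; M. tuberculosis experiments usually completed in 10 days.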
For `C=C1CC[C@H]2C(=C)CC[C@@]3(O)C(=C)C(=O)O[C@@H]3[C@@H]12`, the MIC was greater than 128 µg/mL.
`C=C1C(=O)O[C@@H]2[C@@H]3[C@@H](CC[C@]34CO4)[C@@]3(CC[C@@H]12)CO3` gave an MIC of 128 µg/mL (≈ 488 µM).
With `C=C1C(=O)O[C@@H]2[C@@H]3[C@@H](CC[C@]34CO4)C(=C)CC[C@@H]12` the MIC was 32 µg/mL (≈ 130 µM).
In the case of `C=C1C(=O)O[C@@H]2[C@@H]3[C@@H](CC[C@@]34CO4)[C@]3(CC[C@@H]12)CO3`, the MIC is reported as 64 µg/mL (≈ 244 µM).
Molecule `C=C1C(=O)O[C@@H]2[C@@H]3[C@@H](CC[C@]34CO4)[C@]3(CC[C@@H]12)CO3` has an MIC of 128 µg/mL (≈ 488 µM).
Molecule `C=C1CC[C@@H]2[C@H]1[C@H]1OC(=O)C(=C)[C@@H]1CC[C@]21CO1` [DEHYDROCOSTUS LACTONE,10ALPHA(14)EPOXIDE] has an MIC of 64 µg/mL (≈ 260 µM).
In the case of `C=C1CC[C@@H]2[C@H]1[C@H]1OC(=O)C(=C)[C@@H]1CC[C@@]21CO1` [DEHYDROCOSTUS LACTONE,10BETA(14)EPOXIDE], the MIC is reported as 32 µg/mL (≈ 130 µM).
Work on `C=C1CC[C@H]2C(=C)CC[C@H]3C(=C)C(=O)O[C@@H]3[C@@H]12` [DEHYDROCOSTUSLACTONE] yielded an MIC of 2 µg/mL (≈ 8.68 µM).
Molecule `C=C1[C@@H]2[C@H]3OC(=O)C(=C)[C@@H]3CCC(=C)[C@@H]2C[C@H]1O` [ISOZALUZANIN C] has an MIC greater than 128 µg/mL.
`C=C1C(=O)O[C@H]2[C@H]1CCC(C)=C1CC[C@@](C)(O)[C@@H]12` [MICHELIOLIDE] was tested, and the MIC was 50 µg/mL (≈ 201 µM).
Work on `C=C1C(=O)O[C@H]2[C@H]1[C@@H](O)[C@H](OC(=O)/C(C)=C\C)C(C)=C1C(=O)C=C(C)[C@@]12O` [PUMILIN] yielded an MIC of 128 µg/mL (≈ 342 µM).

These molecules were tested on Mycobacterium avium (assay: Antimycobacterial activity against Mycobacterium avium by radiorespirometric bioassay).
Type: functional
Outline: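 MIC determined in a radiorespirometric bioassay run essentially per earlier reports; M. avium experiments usually completed within 5 days.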
`C=C1CC[C@H]2C(=C)CC[C@H]3C(=C)C(=O)O[C@@H]3[C@@H]12` [DEHYDROCOSTUSLACTONE] showed an MIC of 16 µg/mL (≈ 69.5 µM).
For `C=C1C(=O)O[C@H]2[C@H]1[C@@H](O)[C@H](OC(=O)/C(C)=C\C)C(C)=C1C(=O)C=C(C)[C@@]12O` [PUMILIN], the MIC was 128 µg/mL (≈ 342 µM).
